Among the data in the RNAGym collection of RNA variant scans (doi:10.1126/science.aae0568) are yeast fitness values, retold here.

Sequences and labels used below:
B1: tRNA (parent)
chain: GUUCCGUUGGCGUAAUGGUAACGCGUCUCCCUCCUAAGGAGAAGACUGCGGGUUCGAGUCCCGUACGGAACG

This sample holds only a part of the variants without activity.

The data set covers variants of B1. Kind of data set: yeast fitness relative to wild type (ratio to wild type); higher = fitter; tRNA-Arg(CCU), competitive growth, 37 C, YPD. The gist of the method:
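Changes in genotype frequencies gave Darwinian fitness relative to wild type. Frequencies were read by 100-nucleotide paired-end sequencing of gene amplicons before and after pooled Saccharomyces cerevisiae strains, carrying tRNA-Arg(CCU) gene variants at the native locus, were competed in YPD at 37°C for 24 hours in six replicates. A genotype was kept only with ≥ 100 starting reads, and estimates < 0.5 were set to 0.5.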
Take GUUCCGUUGGAGUAAUGGUAACGCGUCUCCUUCCUAAGGAGAAGACUGCGGGAUCGAGUCCCGUUCGGAACG: the yeast fitness is at most 0.5.
To GUUCCGUUGGAGUAAUGGUAACGCGUCUCCCUCCUAAGGAGAAGACUGCGGGUUAGAGUCCCGUAAGGAACG belongs at most 0.5; to GUUCCGUUGGAGUAAUGGUAACGCGUGUCCCUCCUAAGGAGAAGACUGCGGGUUCGAGUCCCGUACGGACCG, at most 0.5; to GUUCCGUUGGAGUAAUGGUAACGCGUGUCCCUCCUAAGGAGAAGACUGCGGGUUCGAGUCCCGAGCUGAACG, at most 0.5.
The value for GUUCCGUUGGAGUAAUGGUAACGCGUCUCCCUCCUAAGGAGAAGACUGAGGGUUCGAGUCCCGUAUGGAACG was at most 0.5.
To GUUCCGUUGGAGUAAUGGUAACGCGUGUCCCUCCUAAGGAGAAGACUGCAGGUUCGAGUCCCGGACGGAACG belongs at most 0.5.
Take GUUCCGUUGGAGUAAUGGUAACGCGUUCCCCUCCUAAGGAGAAGACUGCGGGUUCGCGUCCAGUACGGAACG: the yeast fitness is 0.716.
The value for GUUCCGUUGGAGUAAUGGUAACGCGUCUCUUUCCUGAGCAGAAGUCUGCGGCUUCGAGUACCGUACGGAACG was at most 0.5.
To GUUCCGUUGGAGUAAUGGUAACGCGUCUCCCUCCUAAGGAGAAGACUGAGGGUUCGAGUCCCGUACGGAACG belongs at most 0.5; to GUUCCGUUGGAGUAAUGGUAACGCGUCUCCCUCCUAAGGAGAAGACUGCGGGUUCGAGUGCCGUUCGGAACG, at most 0.5; to GUUCCGUUGGAGUAAUGGUAACGCGUCUCCCUCAUAAGGAGAAGACUGCGGCUUCGAGUCCCGUACGGAACG, 0.541.
The value for GUUCCGUUGGAGUAAUGGUAACGCGUCUCCCUCCUAAGGAGAAGACUGCGGGUUCGAGUCCAGUAUGGAACG was 0.629; that for GUUCCGUUGGAGUAAUGGUAACGCGUCUCGCUCCUAAGGAGAAGUCUGCGGGUUCGAGUACUGUACGGAACG was at most 0.5.
Turning to GUUCCGUUGGAGUAAUGGUAACGCGUCUCCGUCCUAAGGAGUAGACUGCGGGUUCGAGUCCAGUAUGGUACG, the yeast fitness was at most 0.5.
For the variant GUUCCGUUGGAGUAAUGGUAACGCGUCUCCCUCCUAAGGAGAAGACUGCGGGUUCGAGUCCGGUACGGAUCG, the yeast fitness stood at 0.542.
The value for GUUCCGUUGGAGUAAUGGUAACGCGUCUCCCUCCUAAGGAGAAGACUGCGGGUUUGAGUCCCAUACGGAACG was at most 0.5; that for GUUCCGUUGGAGUAAUGGUAACGCGUCUCCCUCCUAAGGAGAAGAUUGCGGGUUCGAGUCCCGUACGGAACG was 0.712; that for GUUCCGUUGGAGUAAUGGUAACGCGUCUCCCUUCUAAGGAGAAGACUGCGGGUUCGAGUCCUGUACGGCACG was at most 0.5.
The value for GUUCCGUUGGAGUAAUGGUAACGCGUCUCCCUCCUAAGGAGAAGACUGCGGGUUCGAGUCCGGUACGGAACG was 0.552; that for GUUCCGUUGGAGUAAUGGUAACGCGUGUCCUUCCUAAGGAGAAGACUGCGGGUUCGAGUCCCGUACGAAACG was at most 0.5.
For GUUCCGUUGGAGUAAUGGUAACGUGUCUCCCUCAUAUGGAGAAGACUGCGGGUUCGAGUCCCGUACGGAACG, the yeast fitness is at most 0.5.
The value for GUUCCGUUGGAGUAAUGGUAACGCGUCUCCUUCCUACGGAGAAGACUGCGGGUUCGAGUCCCGUAUGGAACG was at most 0.5; that for GUUCCGUUGGAGUAAUGGUAACGUGUCUCCCUCCUAAGGAGAAGACUACGGGUUCGAGUCCCGUACGGAACG was at most 0.5.
To GUUCCGUUGGAGUAAUGGUAACGCGUCUCCCUGCUAAGGAGACGACUGCGGGUUCGAGUCCCGUACGAAACG belongs 0.61; to GUUCCGUUGGAGUAAUGGUAACGCGUUUCCCUCCUAAGGAGAAUACUGCGGGUUCGAGUCCCGUACGGAACG, at most 0.5.
GUUCCGUUGGAGUAAUGGUAACGCGUCUCCCUCUUAAGGAGAAGACUGCGGGCUCGAGUCCCGUACGGCACG: the yeast fitness is at most 0.5.
Regarding GUUCCGUUGGAAUAAUGGUAACGCGUCUUCCUCCUAAGGAGAAGACUACAGGUUCGAGUCCCGUACGGAACG, the yeast fitness was at most 0.5.
GUUCCGUUGGAGUAAUGGUAACGCGUCUCCUUCCUAAGGACACGACUGCGGGUUCGAGUGCCGUACGGAACG: the yeast fitness is at most 0.5.
To GUUCCGUUGGAGUAAUGGUAACGCGUGUCCAUCCUAAGGAGAAGACUGCGGGUUCGAGUCCCGUACGGAACG belongs 0.543; to GUUCCGUUGGAGUAAUGGUAACGCGUCUCCCUCGUAAGGAGAAGACUGCGGGUUCGAGUCCCGUACAGAACG, at most 0.5.
GUUCCGUUGGAGUAAUGGUAACGCGUCUCCCUCCUAAGGAGAAGACUGAGGGUUCGAGUCCAGUACGGAACG: the yeast fitness was at most 0.5.
To GUUCCGUUGGAGUAAUGGUAACGCGUCUCCCUCUUAAGGAGGAGACUGCGGGUUCGAGUCCCGUACGGAACG belongs at most 0.5; to GUUCCGUUGGAGUAAUGGUAACGCGUCUCCCUCCUAAGGAGAAGAUUGCGGGAUCGAGUCCCCUACGGAACG, at most 0.5.
To GUUCCGUUGGAGUAAUGGUAACGCGUCUCCCUCCUAAGGAGAAGACUGUGGGUUCGAGUCCCGUACGAAACG belongs at most 0.5; to GUUCCGUUGGAGUAAUGGUAACGCGUCUCUCUCCUAAGGAGAAGACUGGGGGUUCGAGUCCCGUACGGAACG, 0.579.
The value for GUUCCGUUGGAGUAAUGGUAACGUGUCUCCCACCCAAGGAGAAGACUGCGGGUUCGAGUCCCGUACGGAACG was 0.566.
Take GUUCCGUUGGAGUAAUGGUAACGCGUGUCCCUCAUAAGGAGCAGACUGCGGGUCCGAGUACGGUACGGAUCG: the yeast fitness was 0.624.
For GUUCCGUUGGAGUAAUGGUAACGCGUCUCCAUCCUAAGGAGAACACUGCGGGUUCGAGUCCCGUACGGAACG, the yeast fitness was at most 0.5.
